Laboratory results published in ChEMBL document CHEMBL1126811, “Fluorinated and iodinated dopamine agents: D2 imaging agents for PET and SPECT” (J Med Chem, 1993).

Key:
[1] = system: Rattus norvegicus; experiment: Biodistribution of radioligand [125I]FIDA1 in muscle of rat after 30 minutes after an intravenous injection is given (average of 2 rats); assay type: ADME, organism-based, Muscle tissue; settings: in vivo, 0.5 h
[2] = system: Rattus norvegicus; experiment: Uptake of radioligand [125I]-FIDA1 by cerebellum in rat after 30 minutes after an intravenous injection is given (average of 2 rats); assay type: ADME, organism-based; settings: in vivo, 0.5 h
Procedure, shortened: (§1)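 Male Sprague–Dawley rats (225–300 g) under ether anesthesia received radioiodinated tracer (8–10 μCi in 0.2 mL saline) into the femoral vein. They were killed by cardiac excision at set times. Cortex, striatum, hippocampus and cerebellum were dissected, weighed and gamma-counted. Results are % dose/gram against diluted injected dose.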

[3] = system: Rattus norvegicus; experiment: Uptake of radioligand [125I]FIDA1 by cortex in rat after 30 minutes after an intravenous injection is given (average of 2 rats); assay type: ADME, organism-based; settings: in vivo, 0.5 h; procedure, shortened: as §1
[4] = system: Rattus norvegicus; experiment: Uptake of radioligand [125I]FIDA1 by hippo-campus in rat after 120 minutes after an intravenous injection is given (average of 3 rats); assay type: ADME, organism-based; settings: in vivo, 2 h; procedure, shortened: as §1
[5] = system: Rattus norvegicus; experiment: Uptake of radioligand [125I]FIDA1 by hippo-campus in rat after 2 minutes after an intravenous injection is given (average of 3 rats); assay type: ADME, organism-based; settings: in vivo; procedure, shortened: as §1
[6] = system: Rattus norvegicus; experiment: Uptake of radioligand [125I]-FIDA1 by hippo-campus in rat after 60 minutes after an intravenous injection is given (average of 3 rats); assay type: ADME, organism-based; settings: in vivo, 1 h; procedure, shortened: as §1
[7] = system: Rattus norvegicus; experiment: Uptake of radioligand [125I]FIDA1 by striatum in rat after 30 minutes after an intravenous injection is given (average of 2 rats); assay type: ADME, organism-based; settings: in vivo, 0.5 h; procedure, shortened: as §1
[8] = system: Rattus norvegicus; experiment: Biodistribution of radioligand [125I]FIDA1 in brain of rat after 30 minutes after an intravenous injection is given (average of 2 rats); assay type: ADME, organism-based; settings: in vivo, 0.5 h
[9] = system: Rattus norvegicus; experiment: Uptake of radioligand [125I]FIDA1 by hippo-campus in rat after 30 minutes after an intravenous injection is given (average of 2 rats); assay type: ADME, organism-based; settings: in vivo, 0.5 h; procedure, shortened: as §1
[10] = system: Rattus norvegicus; experiment: Biodistribution of radioligand [125I]FIDA1 in liver of rat after 30 minutes after an intravenous injection is given (average of 2 rats); assay type: ADME, organism-based; settings: in vivo, 0.5 h
[11] = system: Rattus norvegicus; experiment: Biodistribution of radioligand [125I]FIDA1 in heart of rat after 30 minutes after an intravenous injection is given (average of 2 rats); assay type: ADME, organism-based; settings: in vivo, 0.5 h
[12] = system: Rattus norvegicus; experiment: Biodistribution of radioligand [125I]FIDA1 in lung of rat after 2 minutes after an intravenous injection is given (average of 3 rats); assay type: ADME, organism-based; settings: in vivo
Procedure, shortened: (§2)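 Male Sprague–Dawley rats (225–300 g) were given 0.2 mL saline containing the radioiodinated ligand (8–10 μCi) into the femoral vein under ether anesthesia. They were killed at set times by cardiac excision. Organs were weighed and γ-counted against diluted aliquots of the injected dose and expressed as % dose/organ. Blood and muscle were taken as 7% and 40% of body weight. Three rats were used per point.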

[13] = system: Rattus norvegicus; experiment: Biodistribution of radioligand [125I]FIDA1 in lung of rat after 30 minutes after an intravenous injection is given (average of 2 rats); assay type: ADME, organism-based; settings: in vivo, 0.5 h
[14] = system: Rattus norvegicus; experiment: Biodistribution of radioligand [125I]FIDA1 in muscle of rat after 120 minutes after an intravenous injection is given (average of 2 rats); assay type: ADME, organism-based, Muscle tissue; settings: in vivo, 2 h
[15] = system: Rattus norvegicus; experiment: Biodistribution of radioligand [125I]FIDA1 in liver of rat after 60 minutes after an intravenous injection is given (average of 3 rats); assay type: ADME, organism-based; settings: in vivo, 1 h; procedure, shortened: as §2
[16] = system: Rattus norvegicus; experiment: Biodistribution of radioligand [125I]FIDA1 in skin of rat after 30 minutes after an intravenous injection is given (average of 2 rats); assay type: ADME, organism-based, Zone of skin; settings: in vivo, 0.5 h
[17] = system: Rattus norvegicus; experiment: Biodistribution of radioligand [125I]FIDA1 in spleen of rat after 30 minutes after an intravenous injection is given (average of 2 rats); assay type: ADME, organism-based; settings: in vivo, 0.5 h
[18] = system: Rattus norvegicus; experiment: Biodistribution of radioligand [125I]FIDA1 in skin of rat after 2 minutes after an intravenous injection is given (average of 3 rats); assay type: ADME, organism-based, Zone of skin; settings: in vivo; procedure, shortened: as §2
[19] = system: Rattus norvegicus; experiment: Biodistribution of radioligand [125I]FIDA1 in thyroid of rat after 30 minutes after an intravenous injection is given (average of 2 rats); assay type: ADME, organism-based, Thyroid gland; settings: in vivo, 0.5 h
[20] = system: Rattus norvegicus; experiment: Biodistribution of radioligand [125I]FIDA1 in muscle of rat after 120 minutes after an intravenous injection is given (average of 3 rats); assay type: ADME, organism-based, Muscle tissue; settings: in vivo, 2 h; procedure, shortened: as §2
[21] = system: Rattus norvegicus; experiment: Biodistribution of radioligand [125I]FIDA1 in muscle of rat after 30 minutes after an intravenous injection is given (average of 3 rats); assay type: ADME, organism-based, Muscle tissue; settings: in vivo, 0.5 h; procedure, shortened: as §2
[22] = system: Rattus norvegicus; experiment: Uptake of radioligand [125I]FIDA1 by cerebellum in rat after 30 minutes after an intravenous injection is given (average of 3 rats); assay type: ADME, organism-based; settings: in vivo, 0.5 h; procedure, shortened: as §1
[23] = system: Rattus norvegicus; experiment: Uptake of radioligand [125I]-FIDA1 by cortex in rat after 30 minutes after an intravenous injection is given (average of 3 rats); assay type: ADME, organism-based; settings: in vivo, 0.5 h; procedure, shortened: as §1
[24] = system: Rattus norvegicus; experiment: Uptake of radioligand [125I]FIDA1 by hippocampus in rat after 120 minutes after an intravenous injection is given (average of 3 rats); assay type: ADME, organism-based; settings: in vivo, 2 h; procedure, shortened: as §1
[25] = system: Rattus norvegicus; experiment: Uptake of radioligand [125I]FIDA1 by hippocampus in rat after 2 minutes after an intravenous injection is given (average of 3 rats); assay type: ADME, organism-based; settings: in vivo; procedure, shortened: as §1
[26] = system: Rattus norvegicus; experiment: Uptake of radioligand [125I]-FIDA1 by hippocampus in rat after 30 minutes after an intravenous injection is given (average of 3 rats); assay type: ADME, organism-based; settings: in vivo, 0.5 h; procedure, shortened: as §1
[27] = system: Rattus norvegicus; experiment: Uptake of radioligand [125I]FIDA1 by hippocampus in rat after 60 minutes after an intravenous injection is given (average of 3 rats); assay type: ADME, organism-based; settings: in vivo, 1 h; procedure, shortened: as §1
[28] = system: Rattus norvegicus; experiment: Uptake of radioligand [125I]FIDA1 by striatum in rat after 30 minutes after an intravenous injection is given (average of 3 rats); assay type: ADME, organism-based; settings: in vivo, 0.5 h; procedure, shortened: as §1
[29] = system: Rattus norvegicus; experiment: Biodistribution of radioligand [125I]FIDA1 in blood of rat after 120 minutes after an intravenous injection is given (average of 3 rats); assay type: ADME, organism-based; settings: in vivo, 2 h; procedure, shortened: as §2
[30] = system: Rattus norvegicus; experiment: Biodistribution of radioligand [125I]FIDA1 in brain of rat after 30 minutes after an intravenous injection is given (average of 3 rats); assay type: ADME, organism-based; settings: in vivo, 0.5 h; procedure, shortened: as §2
[31] = system: Rattus norvegicus; experiment: Biodistribution of radioligand [125I]FIDA1 in liver of rat after 30 minutes after an intravenous injection is given (average of 3 rats); assay type: ADME, organism-based; settings: in vivo, 0.5 h; procedure, shortened: as §2
[32] = system: Rattus norvegicus; experiment: Biodistribution of radioligand [125I]FIDA1 in heart of rat after 30 minutes after an intravenous injection is given (average of 3 rats); assay type: ADME, organism-based; settings: in vivo, 0.5 h; procedure, shortened: as §2
[33] = system: Rattus norvegicus; experiment: Biodistribution of radioligand [125I]FIDA1 in thyroid of rat after 30 minutes after an intravenous injection is given (average of 3 rats); assay type: ADME, organism-based, Thyroid gland; settings: in vivo, 0.5 h; procedure, shortened: as §2
[34] = system: Rattus norvegicus; experiment: Biodistribution of radioligand [125I]FIDA1 in lung of rat after 30 minutes after an intravenous injection is given (average of 3 rats); assay type: ADME, organism-based; settings: in vivo, 0.5 h; procedure, shortened: as §2
[35] = system: Rattus norvegicus; experiment: Biodistribution of radioligand [125I]FIDA1 in skin of rat after 30 minutes after an intravenous injection is given (average of 3 rats); assay type: ADME, organism-based, Zone of skin; settings: in vivo, 0.5 h; procedure, shortened: as §2
[36] = system: Rattus norvegicus; experiment: Biodistribution of radioligand [125I]FIDA1 in spleen of rat after 30 minutes after an intravenous injection is given (average of 3 rats); assay type: ADME, organism-based; settings: in vivo, 0.5 h; procedure, shortened: as §2

COc1cc(I)cc(C(=O)NC[C@@H]2CCCN2Cc2ccc(F)cc2)c1OC
Dose/organ [1]: 10.87%
Dose/g [2]: 0.09%
Dose/g [3]: 0.14%
Dose/g [4]: 0.01%
Dose/g [5]: 0.47%
Dose/g [6]: 0.05%
Dose/g [7]: 0.4%
Dose/organ [8]: 0.21%
Dose/g [9]: 0.14%
Dose/organ [10]: 12.69%
Dose/organ [11]: 0.16%
Dose/organ [12]: 7.82%
Dose/organ [13]: 1.06%
Dose/organ [14]: 2.04%
Dose/organ [15]: 10.44%
Dose/organ [16]: 7.04%
Dose/organ [17]: 0.43%
Dose/organ [18]: 6.08%
Dose/organ [19]: 0.04%

CCN1CCC[C@H]1CNC(=O)c1cc(I)cc(OC)c1OCCF
Dose/organ [20]: 0.76%
Dose/organ [21]: 8.24%
Dose/g [22]: 0.03%
Dose/g [23]: 0.05%
Dose/g [24]: 0.0006%
Dose/g [25]: 0.25%
Dose/g [26]: 0.05%
Dose/g [27]: 0.007%
Dose/g [28]: 0.24%
Dose/organ [29]: 0.51%
Dose/organ [30]: 0.11%
Dose/organ [31]: 22.4%
Dose/organ [32]: 0.14%
Dose/organ [33]: 0.03%
Dose/organ [12]: 6.53%
Dose/organ [34]: 0.66%
Dose/organ [15]: 7.08%
Dose/organ [35]: 4.97%
Dose/organ [36]: 0.31%
Dose/organ [18]: 8.19%
